Screens (PubChem BioAssay)
Sampled rows, rich in hits. Any-hit rate of the full collection: about 4.1%.
KCNK3 inh: human KCNK3 channel inhibitors, primary screen, CHO cells, FluxOR thallium flux, B-score. Potassium channel subfamily K member 3 (Homo sapiens), O14649. FluxOR fluorescence; stronger effect = lower value. B-score at 10 µM. hit rate 0.84% among 340,000. AID 602410, 2012;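 active = B-score under library mean minus 4 SD, starting fluorescence ratio at most library mean plus 5 SD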;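 also: more negative B-score means stronger inhibition of thallium flux through KCNK3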
Target sequence (O14649 whole entry, looked up): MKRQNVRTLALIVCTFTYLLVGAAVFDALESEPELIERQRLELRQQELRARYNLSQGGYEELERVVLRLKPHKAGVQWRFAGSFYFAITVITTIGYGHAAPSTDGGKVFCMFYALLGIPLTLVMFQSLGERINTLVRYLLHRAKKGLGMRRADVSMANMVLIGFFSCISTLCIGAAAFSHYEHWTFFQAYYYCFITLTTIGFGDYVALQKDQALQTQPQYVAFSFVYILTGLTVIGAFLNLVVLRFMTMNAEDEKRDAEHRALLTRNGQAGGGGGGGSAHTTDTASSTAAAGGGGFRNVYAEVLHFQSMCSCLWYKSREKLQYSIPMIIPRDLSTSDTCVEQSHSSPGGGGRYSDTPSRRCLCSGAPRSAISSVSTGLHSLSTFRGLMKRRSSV
KCNK9 inh: KCNK9 potassium channel inhibitors, primary screen, HEK293 cells, thallium flux; FluxOR thallium flux fluorescence; stronger effect = lower value; hit rate 1.2% among 310,000; B-score at 10 µM; AID 488922, 2010;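 active = ratio B-score over 3 SD below the library mean, with starting fluorescence within 5 SD of its mean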;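 also: negative B-score means less thallium flux so channel inhibition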
KCNQ1 inh: inhibitors of human KCNQ1 channel, primary screen, cell-based, thallium flux, high-throughput. Potassium voltage-gated channel subfamily KQT member 1 (Homo sapiens), P51787. CHO-K1 KCNQ1, FluxOR thallium flux fluorescence; stronger effect = higher value. B-score at 10 µM. hit rate 1.3% among 310,000. AID 2642, 2010;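 active = compounds whose thallium flux B-score, printed positive for inhibition, exceeds three library SD while starting fluorescence stays within three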;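 also: channel opened by potassium depolarization with thallium stimulus after 20 min compound exposure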
hERG protect: hERG rescue from dofetilide block, primary screen, cell-based, CHO-hERG, FluxOR thallium flux, dofetilide IC70 | Voltage-gated inwardly rectifying potassium channel KCNH2 (Homo sapiens), Q12809 | dofetilide IC70 present | activation (rescue from dofetilide block), less the hit threshold, % at 10 µM | hit rate 0.51% among 310,000;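 active = activation above the mean of controls blocked by dofetilide plus 5 SD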;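 also: thallium influx through hERG after potassium depolarization seen as dye fluorescence rise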
KCNQ1 pot: potentiators or activators of KCNQ1 channel, primary screen, cell-based, thallium flux, high-throughput. CHO-K1 KCNQ1, thallium flux FluxOR fluorescence; stronger effect = higher value. B-score at 10 µM. hit rate 0.35% among 310,000. AID 2648, 2010;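 active = fluorescence ratio B-score, a plate-corrected score, at least three library SD, with initial intensity B-score within 5 SD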
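Assay system: CHO-K1 cells stably expressing KCNQ1. Medium: assay buffer for compound exposure, DMSO matched across wells. Timing: 37 °C overnight plating, 90-min dark dye load, 20-min compound pretreatment. Signal: kinetic FluxOR fluorescence, 10 s baseline plus 110 s post-stimulus.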
Cl transport mod: KCC2 cotransporter modulators, thallium flux, primary screen, cell-based, HEK293 KCC2, FluoZin-2 fluorescence, MLSMR | AID 1456, 2008 | hit rate 2.2% among 190,000 | B-score of Tl+ flux slope (higher = more flux/activation; lower = inhibition) at 10 µM | KCC2 cells, thallium flux FluoZin-2 fluorescence | Solute carrier family 12 member 5 (Homo sapiens), Q9H2X9;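 active = thallium flux slope and its plate-corrected score both differing from the plate sample mean at a set confidence after two filtering rounds, in either direction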;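 also: slope of fluorescence scaled to starting intensity during 10 to 20 s after thallium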
KCC2 secondary: KCC2 modulators in sodium-free buffer, confirmation, cell-based, HEK293 KCC2, thallium flux, secondary assay. shares compounds with Cl transport mod. AID 1713, 2009. hit rate 15% among 3,700. normalised thallium flux (F/F0 slope) at 10 µM. FluoZin2 fluorescence; stronger effect = higher value;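 active = thallium flux slope above the same plate's solvent-only control mean plus 3 SD; inconclusive = the two replicate wells disagree; inactive = no significant difference from solvent-only control wells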
KCC2 bumet counter: thallium flux persisting under bumetanide in KCC2 cells, confirmation, counter-screen for KCC2 modulator project, cell-based, HEK293 KCC2, FluoZin2, secondary assay 3; normalized thallium flux at 10 µM; shares compounds with Cl transport mod; HEK293-KCC2 + bumetanide/ouabain; stronger effect = higher value; hit rate 49% among 3,700; AID 1714, 2009;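 active = thallium entry rate above the same plate's blocked-transporter control wells by more than 3 SD; inconclusive = the two repeat wells disagree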;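 also: raw slope of fluorescence over initial fluorescence between 10 and 20 s after thallium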
KCC2 sec2: KCC2 modulators without ouabain present, confirmation, cell-based, HEK293 KCC2, thallium flux, FluoZin2, secondary assay 2. thallium flux FluoZin2 fluorescence; actives lie on both sides; F/F0 rise rate, 10–20 s post-thallium. shares compounds with Cl transport mod. normalized thallium flux at 10 µM. hit rate 23% among 3,700. AID 1715, 2009;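 active = thallium flux slope more than 3 SD above or below the plate's solvent-only control mean, mostly below; inconclusive = the two repeat wells disagreed; inactive = no significant shift from solvent-only controls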;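 also: raw slope with 0.1% DMSO as baseline and bumetanide as block control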
HEK293 Tl flux: thallium flux modulation in parental HEK cells, confirmation, counter-screen for KCC2 modulator project, cell-based, counterscreen 1; shares compounds with Cl transport mod; HEK293 parental cells, thallium flux FluoZin2, ouabain; baseline-ratio fluorescence slope, 10–20 s after thallium; thallium flux rate (normalised fluorescence) at 10 µM; hit rate 46% among 3,700; AID 1716, 2009;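 active = thallium flux rate significantly above the same plate's solvent-only control wells, beyond their mean plus 3 SD; inconclusive = the two replicate wells gave conflicting results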
KCC2 ouabain: KCC2 inhibitors and activators, ouabain retest, confirmation, HEK-KCC2 cells | hit rate 48% among 3,700 | AID 1717, 2009 | raw Tl+ flux slope (below DMSO = inhibition, above = activation) at 10 µM | HEK293-KCC2, thallium flux FluoZin2 fluorescence; bidirectional: low = inhibitor, high = activator | shares compounds with Cl transport mod;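 active = thallium flux slope beyond 3 SD from same-plate DMSO control mean in most replicates, usually higher, sometimes lower; inconclusive = repeat tests gave conflicting results; inactive = no significant difference from controls in most replicates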;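 also: slope of initial-normalized fluorescence between seconds 10 and 20 after thallium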
HEK counter2: native HEK Tl+ uptake effects, second counter-screen – HEK cells, counterscreen 2, counter-screen for KCC2 modulator project, confirmation | shares compounds with Cl transport mod | HEK293 parental, thallium flux FluoZin-2 fluorescence slope | thallium flux slope at 10 µM | hit rate 33% among 3,700 | AID 1718, 2009;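 active = thallium flux slope above the same plate's solvent-control mean plus 3 SD in both duplicate wells; inconclusive = duplicate wells that disagreed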;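 also: run without ouabain in cells lacking the KCC2 cotransporter; slope of fluorescence scaled to its starting value between 10 and 20 s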
* = called active by the depositor; i = inactive; ? = inconclusive; / = no result given.

SMILES	KCNK3 inh	KCNK9 inh	KCNQ1 inh	hERG protect	KCNQ1 pot	Cl transport mod	KCC2 secondary	KCC2 bumet counter	KCC2 sec2	HEK293 Tl flux	KCC2 ouabain	HEK counter2
O=C(OC1CCc2ccccc2C1=O)c1ccccc1O (centres undefined)	i	/	/	/	/	-3.8*	0.0087	?	0.027*	0.0075	0.013*	0.011
O=[N+]([O-])c1ccc(CN2CCC(Cc3ccccc3)CC2)cc1	i	i	i	-9	i	/	/	/	/	/	/	/
CCOC(=O)C1=C(CC)OC(N)=C(C#N)C1c1cccs1 (centres undefined)	i	i	i	-2	i	-1.7	/	/	/	/	/	/
CCC1=NN(C(=O)Cc2ccc([N+](=O)[O-])cc2)C(O)(c2ccncc2)C1 (centres undefined)	i	i	i	-2	i	1.9	/	/	/	/	/	/
CCN(CC(=O)Nc1cc(Cl)ccc1C)C(=O)c1ccc(N2CCCC2=O)cc1	i	/	/	/	/	/	/	/	/	/	/	/
OC(COCc1ccco1)CN1CCN(C(c2ccccc2)c2ccccc2)CC1 (centres undefined)	i	i	i	-13	i	/	/	/	/	/	/	/
O=C(C(Cc1ccccc1)n1cccc1)N1CCN(c2ccccc2)CC1 (centres undefined)	i	i	i	-4	i	-0.16	/	/	/	/	/	/
O=C(O)c1cc([N+](=O)[O-])ccc1NCc1ccccc1Cl	i	i	i	-22	i	-4.5*	?	0.0056*	0.022*	?	0.011*	0.0099
O=C(NC(=S)N(CCO)Cc1ccccc1)c1cc(Br)ccc1Cl	i	i	i	19*	i	10*	0.015*	0.039*	0.033	?	0.033*	0.012
N=C1C(c2nc3ccccc3s2)=C(O)CN1Cc1ccco1	i	i	i	-5	i	3.6*	0.0062	?	0.029	0.0075	0.018	0.011
Cc1ccc(C(=O)CC(=O)c2ccc(C(C)(C)C)cc2)cc1	i	i	i	-12	i	0.5	/	/	/	/	/	/
CCN(CC)c1ccc(Nc2cc3n(c(=O)n2)CCc2cc(OC)c(OC)cc2-3)cc1	i	i	i	-8	i	/	/	/	/	/	/	/
CC(C)(C)NC(=O)C(=O)NNC(=O)c1ccccc1Br	i	i	i	-5	i	9.6*	0.015*	0.024*	0.036	?	0.03*	0.012
Cc1cc2ccccn2c1C(=S)NC(=O)c1ccccc1	i	i	i	34*	26*	66*	0.02*	0.14*	0.1*	0.12*	0.12*	0.11*
Cc1cccc(CSCCNC(=O)CN2C(=O)c3ccccc3S2(=O)=O)c1	i	i	i	-5	i	/	/	/	/	/	/	/
O=S(=O)(Nc1ccccc1N1CCCCC1)c1ccc(F)cc1F	i	i	i	-7	i	19*	0.013*	0.038*	0.031	0.012*	0.028	0.012*
CCOC(=O)C(C(C)=O)c1nc(C)nc2c1nnn2Cc1ccccc1Cl (centres undefined)	i	i	i	-10	i	-0.56	/	/	/	/	/	/
Cc1cccc(C(=O)OCC(=O)NNC(=O)c2cccs2)c1O	i	i	i	-10	i	/	/	/	/	/	/	/
Cc1cccc(N2C(=O)c3cccc4cccc(c34)C2=O)c1	i	i	i	-8	i	/	/	/	/	/	/	/
N#Cc1cc(C(=O)c2cc(Br)ccc2O)cn(Cc2ccccc2)c1=O	i	i	i	-16	i	0.0037	/	/	/	/	/	/
O=C(O)CCn1c(SCc2cccc3ccccc23)nc2ccccc21	i	i	i	-12	i	-8.7*	?	0.0065	0.022*	0.0066	0.016*	0.0097
Oc1ccc(Cl)cc1C1=NNC(c2cccs2)C1 (centres undefined)	i	i	i	6.2*	20*	68*	0.01	0.098*	?	0.061*	0.077*	0.023*
Fc1ccc2c(Cl)c(-c3nnc(-c4cccs4)o3)sc2c1	i	i	i	-10	i	0.31	/	/	/	/	/	/
O=C(NC(=S)NNC(=O)[C@H]1C[C@@H]1c1ccccc1)c1ccc(F)cc1	i	i	6*	-23	i	20*	0.0057	0.02*	0.037	0.02*	0.03*	0.021*
N#Cc1ccccc1CSc1nc2ccc(NC(=O)c3ccccc3C(=O)O)cc2s1	i	i	i	-6	i	-3.6*	0.0078	0.005	0.037	0.0037	0.017*	0.01
